Assay results of several laboratories.
Each line is one published result; the experiments were not run side by side.
Target: Serine/threonine-protein kinase Chk2 (CHEK2, Homo sapiens, UniProt O96017)

The remaining signal of `O=c1[nH]c2ccccc2n1C1CCN(Cc2ccc(-c3[nH]c4cc5ncnc5cc4nc3-c3ccccc3)cc2)CC1` is reported as 100% (cell-free assay; 0.5 µM).
`COc1cc(Nc2ncc(F)c(Nc3ccc4c(n3)NC(=O)C(C)(C)O4)n2)cc(OC)c1OC` has an inhibition of 45% (binding; competition with immobilised ligand; 10 µM).
The inhibition of `Cn1cc(-c2cc(F)cc(N3CCn4c(cc5c4CCCC5)C3=O)c2CO)cc(Nc2ccc(N3CCN(C4COC4)CC3)cn2)c1=O` is reported as 11% (enzyme activity; inhibitor; 0.1 µM).
`Cn1cncc1[C@@](O)(COc1ccc(C#N)cc1-c1ccc(OC(F)(F)F)cc1)c1ccc(C#N)cc1` gave a remaining binding of 96% (cell-free assay; competition with immobilised ligand; 1 µM).
For `Cc1nn(C)cc1-c1nc2c(N3CCN(Cc4ccc(Cl)cc4)CC3)c(Cl)cnc2[nH]1`, the remaining binding was 100% (binding; competition with immobilised ligand; 1 µM).
`Cn1cc(-c2cccc(N3CCc4c(sc5c4CC(C)(C)C5)C3=O)c2CO)cc(Nc2ccncn2)c1=O` has an inhibition of 1% (enzyme activity; inhibitor; 1 µM).
`Nc1ncc(-c2nc(N3CCOCC3)nc(N3CCOCC3)n2)c(C(F)F)n1` has a remaining binding of 75% (binding; competition with immobilised ligand; 10 µM).
With `COc1ncccc1-c1cnn2ccc(N3CCN(C(=O)OC(C)C)CC3)nc12` the remaining binding was 77% (binding; competition with immobilised ligand; 1 µM).
With `N#CC1(c2ccccn2)CCN(Cc2cc(C(=O)O)c(=O)n3ccccc23)CC1` the remaining binding was 87% (cell-free assay; competition with immobilised ligand; 1 µM).
With `CC(C)(C)c1cc(C=C(C#N)C#N)cc(Br)c1O` the remaining activity was 104% (enzyme activity; inhibitor; 0.5 µM).
